In ChEMBL document CHEMBL4414568, “Development of Novel Irreversible Pyruvate Kinase M2 Inhibitors” (J Med Chem, 2019):
Calls of active or inactive are those of the source. The calls are words filed in the database; no cut-off is given here.

Legend:
[1] = biological target: T1, Pyruvate kinase PKM (Homo sapiens, UniProt P14618); test: Inhibition of PKM2 in human PC9 cells assessed as reduction in beta-catenin phosphorylation incubated for 24 hrs by Western blot analysis; assay type: cell-based
Procedure, shortened: (§1)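 PC-9 cells seeded at 5 × 10^5 cells/mL; after 24 h given 0–1 µM compound or DMSO for 24 h. Lysates run on 10% SDS-PAGE, transferred to nitrocellulose, probed for PKM2, EGFR, p-STAT3, STAT3, p-β-catenin, β-catenin and β-actin with HRP secondaries, ECL detection.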

[2] = biological target: T1, Pyruvate kinase PKM; test: Inhibition of PKM2 in human PC9 cells assessed as increase in oxygen consumption rate at 0.25 to 1 uM preincubated for 4 hrs followed by glucose/oligomycin/2-DG addition and measured after 1 hr by seahorse XFe96 analyser based assay; assay type: cell-based
Procedure, shortened: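 PC-9 cells, 5 × 10^4 per well, seeded 24 h ahead, then treated with DMSO or compound at 0.25, 0.5 or 1 µM for 4 h at 37 °C. Cells held 1 h without CO2 in glycolysis medium. Seahorse glycolysis stress test with serial injections of 10 mM glucose, oligomycin and 50 mM 2-DG; ECAR and OCR recorded together. Six wells per point.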

[3] = biological target: T1, Pyruvate kinase PKM; test: Inhibition of PKM2 in human PC9 cells assessed as down regulation of EGFR expression incubated for 24 hrs by Western blot analysis; assay type: cell-based; procedure, shortened: as §1
[4] = system: PC-9; test: Down regulation of PKM2 expression in human PC9 cells incubated for 24 hrs by Western blot analysis; assay type: functional, cell-based; procedure, shortened: as §1
[5] = system: Mus musculus; test: In vivo inhibition of PKM2 in human PC9 cells xenografted in athymic nude mouse assessed as reduction in PKM2 expression at 10 mg/kg, ip administered once daily for 25 days measured post-last dose by Western blot analysis; assay type: functional, organism-based
Procedure, shortened: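 Tumors from PC-9 xenograft nude mice given 10 mg/kg i.p. daily or vehicle for 25 days (n = 8 per group) were lysed for Western blots of PKM2, EGFR, Stat3 and β-catenin. Bands quantified by ImageJ and normalized to GAPDH.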

[6] = biological target: T1, Pyruvate kinase PKM; test: Inhibition of recombinant human PKM2 expressed in Escherichia coli at 0.125 to 0.5 uM using PEP as substrate incubated for 20 mins by OxiRed probe-based colorimetric assay relative to control
Procedure, shortened: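 Recombinant PKM1 or PKM2 incubated with compound at room temperature for 20 min. Remaining activity measured by the same colorimetric kit: PEP + […], PK then pyruvate oxidase, H2O2 read-out. n = 3.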

[7] = biological target: T1, Pyruvate kinase PKM; test: Inhibition of PKM2 in human PC9 cells assessed as reduction in STAT3 phosphorylation incubated for 24 hrs by Western blot analysis; assay type: cell-based; procedure, shortened: as §1
[8] = system: MDA-MB-231; test: Antiproliferative activity against human MDA-MB-231 cells assessed as reduction in cell viability incubated for 24 hrs by MTT assay; assay type: functional, cell-based; settings: MDA-MB-231, 24 h
Procedure, shortened: (§2)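 Cells seeded at 3,500 per well in 10% FBS and left overnight, then exposed to test agent or vehicle in 5% FBS for 24 h. MTT added for 1 h, then medium swapped for DMSO and absorbance read at 560 nm. Viability given as percent of vehicle-treated control. Run in triplicate.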

[9] = biological target: T2, Malonate--CoA ligase ACSF3, mitochondrial (Homo sapiens) (UniProt Q4G176); test: Binding affinity to ACSF3 in human PC9 cells incubated for 1 hr by ABPP-SILAC assay; assay type: cell-based
T2 sequence (whole entry): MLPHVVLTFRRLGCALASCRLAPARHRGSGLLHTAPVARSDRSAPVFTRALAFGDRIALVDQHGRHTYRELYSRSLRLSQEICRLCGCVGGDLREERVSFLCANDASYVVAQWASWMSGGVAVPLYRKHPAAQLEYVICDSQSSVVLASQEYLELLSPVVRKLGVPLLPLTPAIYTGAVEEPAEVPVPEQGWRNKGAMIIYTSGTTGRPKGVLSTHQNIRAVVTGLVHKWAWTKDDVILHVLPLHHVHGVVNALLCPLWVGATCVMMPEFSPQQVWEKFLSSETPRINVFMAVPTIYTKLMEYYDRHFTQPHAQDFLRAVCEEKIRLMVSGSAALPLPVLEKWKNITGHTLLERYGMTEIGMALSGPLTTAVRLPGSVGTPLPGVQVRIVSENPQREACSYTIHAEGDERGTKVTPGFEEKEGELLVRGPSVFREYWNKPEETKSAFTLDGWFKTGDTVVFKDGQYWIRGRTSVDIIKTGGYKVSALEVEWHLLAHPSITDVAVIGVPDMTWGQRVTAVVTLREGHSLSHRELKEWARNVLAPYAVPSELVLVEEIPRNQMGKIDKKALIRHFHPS
Procedure, shortened: (§3)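 PC-9 cells passaged at least six times in SILAC DMEM with 10% dialyzed FBS plus 100 µg/mL light or 13C/15N-labeled Arg/Lys. Heavy cells got ABPP probe (1 µM) and light cells DMSO, 1 h at 37 °C. Cells mixed 1:1, sonicated, spun at 100,000g, protein normalized to 1 mg/mL. Click biotin-azide, streptavidin bead pulldown 16 h at 4 °C, SDS-PAGE, on-bead trypsin digestion, LC-MS/MS.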

[10] = system: PC-9; test: Antitumor activity against human PC9 cells xenografted in athymic nude mouse assessed as reduction in tumor growth at 10 mg/kg, ip administered once daily for 25 days measured post-last dose by caliper method; assay type: functional, organism-based
Procedure, shortened: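 Female nude mice, 6 weeks old, given s.c. 1 × 10^6 PC-9 cells in Matrigel (1:1). From day 7, once-daily i.p. vehicle or 10 mg/kg compound in sterile water with 0.5% methylcellulose and 0.1% Tween-80, n = 8 per group, for 25 days. Tumor volume and body weight followed, tumors weighed at end.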

[11] = biological target: T3, Phosphoglycerate kinase 1 (Homo sapiens) (UniProt P00558); test: Binding affinity to PGK1 in human PC9 cells incubated for 1 hr by ABPP-SILAC assay; assay type: cell-based; procedure, shortened: as §3
T3 sequence (whole entry): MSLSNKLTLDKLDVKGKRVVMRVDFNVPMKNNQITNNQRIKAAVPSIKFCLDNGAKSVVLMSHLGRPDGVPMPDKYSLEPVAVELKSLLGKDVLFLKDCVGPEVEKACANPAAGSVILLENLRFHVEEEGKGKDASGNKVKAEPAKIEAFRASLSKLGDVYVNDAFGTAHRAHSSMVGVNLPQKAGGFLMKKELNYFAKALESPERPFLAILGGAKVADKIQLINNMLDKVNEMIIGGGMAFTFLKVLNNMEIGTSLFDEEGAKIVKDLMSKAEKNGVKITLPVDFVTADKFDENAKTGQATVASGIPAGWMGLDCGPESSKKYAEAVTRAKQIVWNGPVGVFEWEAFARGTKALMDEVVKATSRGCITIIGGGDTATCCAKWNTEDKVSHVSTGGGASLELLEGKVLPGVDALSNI

[12] = system: NCI-H1650; test: Antiproliferative activity against human NCI-H1650 cells harboring EGFR mutant assessed as reduction in cell viability incubated for 24 hrs by MTT assay; assay type: functional, cell-based; settings: NCI-H1650, 24 h; procedure, shortened: as §2
[13] = biological target: T1, Pyruvate kinase PKM; test: Inhibition of PKM2 in human PC9 cells assessed as reduction in beta-catenin phosphorylation at 0.5 uM incubated for 24 hrs by Western blot analysis; assay type: cell-based; procedure, shortened: as §1
[14] = system: NCI-H157; test: Antiproliferative activity against human NCI-H157 cells assessed as reduction in cell viability incubated for 24 hrs by MTT assay; assay type: functional, cell-based; settings: NCI-H157, 24 h; procedure, shortened: as §2

T1 sequence (P14618 2-531 limits assumed): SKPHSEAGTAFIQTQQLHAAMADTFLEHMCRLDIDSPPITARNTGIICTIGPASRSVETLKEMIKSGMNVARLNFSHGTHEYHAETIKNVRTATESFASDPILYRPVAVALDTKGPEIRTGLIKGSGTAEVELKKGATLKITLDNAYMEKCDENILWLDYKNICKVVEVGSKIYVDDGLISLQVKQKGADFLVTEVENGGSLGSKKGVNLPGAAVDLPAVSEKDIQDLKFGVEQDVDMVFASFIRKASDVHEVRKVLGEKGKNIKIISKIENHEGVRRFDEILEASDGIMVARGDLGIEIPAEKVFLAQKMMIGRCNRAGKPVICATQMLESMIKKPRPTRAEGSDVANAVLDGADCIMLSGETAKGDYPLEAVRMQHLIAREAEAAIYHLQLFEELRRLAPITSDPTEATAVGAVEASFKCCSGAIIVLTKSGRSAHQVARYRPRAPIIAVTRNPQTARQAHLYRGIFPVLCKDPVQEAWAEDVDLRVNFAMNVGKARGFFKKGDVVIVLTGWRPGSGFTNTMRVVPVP

- inhibition [1]: Dose-dependent effect
- inhibition [2]: Active
- inhibition [3]: Dose-dependent effect
- inhibition [6]: 30%
- inhibition [7]: Dose-dependent effect
- IC50 [8]: 100 nM
- Activity [9]: Active
- Activity [11]: Active
- IC50 [12]: 200 nM
- inhibition [13]: inactive
- IC50 [14]: > 2000 nM
SMILES: C#CC(=O)Nc1ccc(-n2nc(CCC(=O)NC)cc2-c2ccc(-c3ccc(C(F)(F)F)cc3)cc2)cc1
- Activity [4]: Dose-dependent effect
- inhibition [5]: Active
- Activity [10]: Active
